The values that follow come from ChEMBL document CHEMBL1122532, “[(Aminomethyl)aryloxy]acetic acid esters. A new class of high-ceiling diuretics. 2. Modifications of the oxyacetic side chain” (J Med Chem, 1984).

The test system of data set [1] is Rattus norvegicus. As to the kind of experiment: Oral dose necessary to produce an excretion of 2 mequiv of Na+/kg in the rat urine in the 4-h period after peroral administration. The class given is ADME, organism-based. The conditions noted are these: in vivo. The method in brief: (§1)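 Rats dosed orally. Urinary Na⁺ was measured over the 4 h after dosing. ED₂ is the oral dose (mg/kg) giving excretion of 2 mequiv Na⁺/kg in that period.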

Data set [2] relates to Rattus norvegicus. Nature of the data set: Oral dose necessary to produce an excretion of 2 mequiv of Na+/kg in the rat urine in the 4-h period after peroral administration; Inactive. The class given is ADME, organism-based. The note with it: in vivo. In outline:
as §1

For data set [3], the species on record is Canis familiaris. Nature of the data set: Relative amount of acid ([4-(3-Aminomethyl-4-hydroxy-benzoyl)-2,3-dichloro-phenoxy]-acetic acid;) appearing in dog plasma was reported. The class given is functional, Canis lupus familiaris.
Data set [4] has as its system Canis familiaris. As to the kind of experiment: Oral dose in mg/kg necessary to produce an excretion of 5 mequiv of Na+/kg in the dog urine during 6-h period after dosing. The note with it: in vivo.
Data set [5] has as its system frog. As to the kind of experiment: Dose required for 50% inhibition of chloride transport in frog cornea was evaluated; No inhibition. The class given is functional, tissue-based.
The nature of data set [6]: Dose required for 50% inhibition of chloride transport in frog cornea was evaluated. The class given is functional.
In data set [7] the test system is Rattus norvegicus. Nature of the data set: Oral dose necessary to produce an excretion of 2 mequiv of Na+/kg in the rat urine in the 4-h period after peroral administration; inactive. The class given is ADME, organism-based. The conditions noted are these: in vivo. In outline:
as §1

Calls of active or inactive are those of the source. The calls are words filed in the database; no cut-off is given here.

Consider `CC(=O)COc1ccc(C(=O)c2ccc(O)c(CN)c2)c(Cl)c1Cl.Cl`, for which, in data set [1], the ED2 was 28.5 mg/kg.

As to `COc1ccc(C(=O)c2ccc(O)c(CN)c2)c(Cl)c1Cl.Cl`, the ED2 result in data set [2] was “Not Active”.

In data set [3], `Cl.NCCOc1ccc(C(=O)c2ccc(O)c(CN)c2)c(Cl)c1Cl` gave a Relative amount of 25%. For the same compound, the ED2 in data set [1] is 16.2 mg/kg. For the same compound, the ED5 in data set [4] was 8 mg/kg. In data set [5], the Inhibition result was “inactive”.

With `CCOC(=O)C(C)Oc1ccc(C(=O)c2ccc(O)c(CN)c2)c(Cl)c1Cl.Cl` (stereo unspecified), in data set [1], the ED2 amounted to 19.5 mg/kg.

Compound `CCOC(=O)COc1ccc(C(=O)c2ccc(O)c(CN)c2)c(Cl)c1Cl.Cl` gave an IC50 in data set [6] of 14.6 µM. In data set [3], this compound registered a Relative amount of 100%. The ED2 in data set [1] turned out to be 2.5 mg/kg. In addition, the ED5 in data set [4] amounted to 1 mg/kg.

For `CCOC(=O)CSc1ccc(Oc2ccc(O)c(CN)c2)c(Cl)c1Cl.Cl`, the ED2 in data set [1] was 1.22 mg/kg.

With `Cl.NCc1cc(C(=O)c2ccc(OCC(N)=O)c(Cl)c2Cl)ccc1O`, the IC50 in data set [6] turned out to be 16.5 µM. Further, the Relative amount in data set [3] was found to be 67%. Also, the ED2 in data set [1] stood at 17 mg/kg. The ED5 in data set [4] worked out at 0.7 mg/kg.

`CCOC(=O)C1Cc2cc(C(=O)c3ccc(O)c(CN)c3)c(Cl)c(Cl)c2O1` (stereo unspecified): the ED2 in data set [1] was 0.11 mg/kg.

In the case of `CCOC(=O)Cc1ccc(Oc2ccc(O)c(CN)c2)c(Cl)c1Cl.Cl`, in data set [1], the ED2 turned out to be 21.5 mg/kg.

As to `Cl.N#CCOc1ccc(C(=O)c2ccc(O)c(CN)c2)c(Cl)c1Cl`, the ED2 result in data set [2] is given as “Not Active”.

Regarding `CCOC(=O)c1ccc(Oc2ccc(O)c(CN)c2)c(Cl)c1Cl.Cl`, the ED2 entry in data set [2] is “Not Active”.

For `CCOC(=O)COc1ccc(Oc2ccc(O)c(CN)c2)c(Cl)c1Cl.Cl`, the ED2 in data set [1] is 0.8 mg/kg.

In the case of `Cl.NCc1cc(C(=O)c2ccc(OCCO)c(Cl)c2Cl)ccc1O`, the Relative amount in data set [3] is reported as 13%. Moreover, the ED2 in data set [1] stood at 1 mg/kg. Further, in data set [4], the ED5 is 5.5 mg/kg. In data set [5], the Inhibition entry is “inactive”.

Take `Cl.NCc1cc(C(=O)c2ccc(OCC(=O)O)c(Cl)c2Cl)ccc1O`: the IC50 in data set [6] stood at 8.4 µM. In data set [2], the ED2 result was “Not Active”. Besides, in data set [4], the ED5 was 0.71 mg/kg.

Take `CCOC(=O)C(C)(C)Oc1ccc(C(=O)c2ccc(O)c(CN)c2)c(Cl)c1Cl.Cl`: the ED2 result in data set [7] is listed as “Not Active”.

Turning to `CCOC(=O)CCc1ccc(Oc2ccc(O)c(CN)c2)c(Cl)c1Cl.Cl`, the ED2 in data set [1] is 10.7 mg/kg.

`CCOC(=O)CCCOc1ccc(Oc2ccc(O)c(CN)c2)c(Cl)c1Cl.Cl`: in data set [1], the ED2 amounted to 13.5 mg/kg.
